Measurements taken from ChEMBL document CHEMBL1158182, “Antifungal activity of chalcones: a mechanistic study using various yeast strains” (Eur J Med Chem, 2008).

Assays:
Assay type in all cases: functional
Saccharomyces cerevisiae [1] = assay: Antifungal activity against haploid Saccharomyces cerevisiae YSH1171 by agar dilution method
Summary of the method: (§1)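 S. cerevisiae and K. lactis strains were tested by agar dilution on rich YPD agar at 30 °C. Compound stocks in 96% EtOH were added to the medium to give […]. Cells were suspended in water, serially diluted to 10^9–10^3 cells/ml, and plated with a metal replicator. MIC was read from growth.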

Kluyveromyces lactis [2] = assay: Antifungal activity against Kluyveromyces lactis 2-19B with MATalpha ura lys arg genotype by agar dilution method; summary of the method: as §1
Saccharomyces cerevisiae [3] = assay: Antifungal activity against haploid Saccharomyces cerevisiae 2180 by agar dilution method; summary of the method: as §1
Saccharomyces cerevisiae [4] = assay: Antifungal activity against haploid Saccharomyces cerevisiae YSH1170 by agar dilution method; summary of the method: as §1
Ogataea angusta [5] = assay: Antifungal activity against Hansenula polymorpha CD2 with ade1 leu2 cds2 genotype by agar dilution method
Summary of the method: (§2)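 H. polymorpha strains were tested by agar dilution on rich YPD agar at 37 °C. Compound stocks in 96% EtOH were mixed into the medium to give […]. Cells were suspended in water, serially diluted to 10^9, 10^7, 10^5 and 10^3 cells/ml, and applied to the agar with a metal replicator. MIC was read from growth.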

Ogataea angusta [6] = assay: Antifungal activity against Hansenula polymorpha MC1 with met2 cys1 genotype by agar dilution method; summary of the method: as §2
Saccharomyces cerevisiae [7] = assay: Antifungal activity against haploid Saccharomyces cerevisiae Sigma 1278b by agar dilution method; summary of the method: as §1
Ogataea angusta [8] = assay: Antifungal activity against Hansenula polymorpha CRD2 with leu2 CDR2 genotype by agar dilution method; summary of the method: as §2
Kluyveromyces lactis [9] = assay: Antifungal activity against Kluyveromyces lactis 1-6A with MATalpha uraA lys arg genotype by agar dilution method; summary of the method: as §1
Ogataea angusta [10] = assay: Antifungal activity against Hansenula polymorpha R3 with rgh3 genotype by agar dilution method; summary of the method: as §2
Saccharomyces cerevisiae [11] = assay: Antifungal activity against haploid Saccharomyces cerevisiae 10560-6B by agar dilution method; summary of the method: as §1
Ogataea angusta [12] = assay: Antifungal activity against Hansenula polymorpha D22 with arg1/arg1 ade1/ADE1 leu2/leu2 URA3/ura3 CYS1/cys1 genotype by agar dilution method; summary of the method: as §2
Ogataea angusta [13] = assay: Antifungal activity against Hansenula polymorpha AU05 with ade3 ura3 genotype by agar dilution method; summary of the method: as §2
Ogataea angusta [14] = assay: Antifungal activity against Hansenula polymorpha WT1 with ade1 ura3 genotype by agar dilution method; summary of the method: as §2
Ogataea angusta [15] = assay: Antifungal activity against Hansenula polymorpha CD3 with ade1 leu2 cds3 genotype by agar dilution method; summary of the method: as §2
Ogataea angusta [16] = assay: Antifungal activity against Hansenula polymorpha 2a with arg1 leu2 ura3 cys1 genotype by agar dilution method; summary of the method: as §2
Ogataea angusta [17] = assay: Antifungal activity against Hansenula polymorpha M4 with met4 genotype by agar dilution method; summary of the method: as §2
Kluyveromyces lactis [18] = assay: Antifungal activity against Kluyveromyces lactis 2-18B with MATalpha metA1 ura3 leu2 genotype by agar dilution method; summary of the method: as §1
Ogataea angusta [19] = assay: Antifungal activity against Hansenula polymorpha AS1 with arg1 gsh2delta genotype by agar dilution method; summary of the method: as §2
Ogataea angusta [20] = assay: Antifungal activity against Hansenula polymorpha 2b with arg1 ade1 leu2 genotype by agar dilution method; summary of the method: as §2
Saccharomyces cerevisiae [21] = assay: Antifungal activity against diploid Saccharomyces cerevisiae 29a by agar dilution method; summary of the method: as §1
Saccharomyces cerevisiae [22] = assay: Antifungal activity against haploid Saccharomyces cerevisiae 1169 by agar dilution method; summary of the method: as §1
Saccharomyces cerevisiae [23] = assay: Antifungal activity against haploid Saccharomyces cerevisiae FY4 by agar dilution method; summary of the method: as §1
Ogataea angusta [24] = assay: Antifungal activity against Hansenula polymorpha CD1 with ade1 leu2 cds1 genotype by agar dilution method; summary of the method: as §2
Ogataea angusta [25] = assay: Antifungal activity against Hansenula polymorpha M2 with met2 genotype by agar dilution method; summary of the method: as §2
Ogataea angusta [26] = assay: Antifungal activity against Hansenula polymorpha WT2 with ade1 met6 genotype by agar dilution method; summary of the method: as §2
Saccharomyces cerevisiae [27] = assay: Antifungal activity against diploid Saccharomyces cerevisiae 1a by agar dilution method; summary of the method: as §1
Saccharomyces cerevisiae [28] = assay: Antifungal activity against haploid Saccharomyces cerevisiae 1S by agar dilution method; summary of the method: as §1

Measured: MIC

CC(=O)Nc1ccc(/C=C/C(=O)c2ccc(Cl)cc2)cc1
> 40 µg/mL: Saccharomyces cerevisiae [1] | Kluyveromyces lactis [2] | Saccharomyces cerevisiae [3] | Saccharomyces cerevisiae [4] | Ogataea angusta [5] | Ogataea angusta [6] | Saccharomyces cerevisiae [7] | Ogataea angusta [8] | Kluyveromyces lactis [9] | Ogataea angusta [10] | Saccharomyces cerevisiae [11] | Ogataea angusta [12] | Ogataea angusta [13] | Ogataea angusta [14] | Ogataea angusta [15] | Ogataea angusta [16] | Ogataea angusta [17] | Kluyveromyces lactis [18] | Ogataea angusta [19] | Ogataea angusta [20] | Saccharomyces cerevisiae [21] | Saccharomyces cerevisiae [22] | Saccharomyces cerevisiae [23] | Ogataea angusta [24] | Ogataea angusta [25] | Ogataea angusta [26] | Saccharomyces cerevisiae [27] | Saccharomyces cerevisiae [28]

COc1cccc(/C=C/C(=O)c2ccc(Cl)cc2)c1O
> 40 µg/mL: Saccharomyces cerevisiae [1] | Kluyveromyces lactis [2] | Saccharomyces cerevisiae [3] | Saccharomyces cerevisiae [4] | Ogataea angusta [5] | Ogataea angusta [6] | Saccharomyces cerevisiae [7] | Ogataea angusta [8] | Kluyveromyces lactis [9] | Ogataea angusta [10] | Saccharomyces cerevisiae [11] | Ogataea angusta [12] | Ogataea angusta [13] | Ogataea angusta [14] | Ogataea angusta [15] | Ogataea angusta [16] | Ogataea angusta [17] | Kluyveromyces lactis [18] | Ogataea angusta [19] | Ogataea angusta [20] | Saccharomyces cerevisiae [21] | Saccharomyces cerevisiae [22] | Saccharomyces cerevisiae [23] | Ogataea angusta [24] | Ogataea angusta [25] | Ogataea angusta [26] | Saccharomyces cerevisiae [27] | Saccharomyces cerevisiae [28]

O=C(/C=C/c1ccc(O)c(O)c1)c1ccc(Cl)cc1
> 40 µg/mL: Saccharomyces cerevisiae [1] | Kluyveromyces lactis [2] | Saccharomyces cerevisiae [3] | Saccharomyces cerevisiae [4] | Ogataea angusta [5] | Ogataea angusta [6] | Saccharomyces cerevisiae [7] | Ogataea angusta [8] | Kluyveromyces lactis [9] | Ogataea angusta [10] | Saccharomyces cerevisiae [11] | Ogataea angusta [12] | Ogataea angusta [13] | Ogataea angusta [14] | Ogataea angusta [15] | Ogataea angusta [16] | Ogataea angusta [17] | Kluyveromyces lactis [18] | Ogataea angusta [19] | Ogataea angusta [20] | Saccharomyces cerevisiae [21] | Saccharomyces cerevisiae [22] | Saccharomyces cerevisiae [23] | Ogataea angusta [24] | Ogataea angusta [25] | Ogataea angusta [26] | Saccharomyces cerevisiae [27] | Saccharomyces cerevisiae [28]

O=C(/C=C/c1ccc(O)cc1)c1ccccc1 [4-HYDROXYCHALCONE]
> 40 µg/mL: Saccharomyces cerevisiae [1] | Kluyveromyces lactis [2] | Saccharomyces cerevisiae [3] | Saccharomyces cerevisiae [4] | Ogataea angusta [5] | Ogataea angusta [6] | Saccharomyces cerevisiae [7] | Ogataea angusta [8] | Kluyveromyces lactis [9] | Ogataea angusta [10] | Saccharomyces cerevisiae [11] | Ogataea angusta [12] | Ogataea angusta [13] | Ogataea angusta [14] | Ogataea angusta [15] | Ogataea angusta [16] | Ogataea angusta [17] | Kluyveromyces lactis [18] | Ogataea angusta [19] | Ogataea angusta [20] | Saccharomyces cerevisiae [21] | Saccharomyces cerevisiae [22] | Saccharomyces cerevisiae [23] | Ogataea angusta [24] | Ogataea angusta [25] | Ogataea angusta [26] | Saccharomyces cerevisiae [27] | Saccharomyces cerevisiae [28]

COc1ccc(/C=C/C(=O)c2ccc(Cl)cc2)cc1O
> 40 µg/mL: Saccharomyces cerevisiae [1] | Kluyveromyces lactis [2] | Saccharomyces cerevisiae [3] | Saccharomyces cerevisiae [4] | Ogataea angusta [5] | Ogataea angusta [6] | Saccharomyces cerevisiae [7] | Ogataea angusta [8] | Kluyveromyces lactis [9] | Ogataea angusta [10] | Saccharomyces cerevisiae [11] | Ogataea angusta [12] | Ogataea angusta [13] | Ogataea angusta [14] | Ogataea angusta [15] | Ogataea angusta [16] | Ogataea angusta [17] | Kluyveromyces lactis [18] | Ogataea angusta [19] | Ogataea angusta [20] | Saccharomyces cerevisiae [21] | Saccharomyces cerevisiae [22] | Saccharomyces cerevisiae [23] | Ogataea angusta [24] | Ogataea angusta [25] | Ogataea angusta [26] | Saccharomyces cerevisiae [27] | Saccharomyces cerevisiae [28]

O=C(/C=C/C=C/c1ccccc1)c1ccc(Cl)cc1
> 40 µg/mL: Saccharomyces cerevisiae [1] | Kluyveromyces lactis [2] | Saccharomyces cerevisiae [3] | Saccharomyces cerevisiae [4] | Ogataea angusta [5] | Ogataea angusta [6] | Saccharomyces cerevisiae [7] | Ogataea angusta [8] | Kluyveromyces lactis [9] | Ogataea angusta [10] | Saccharomyces cerevisiae [11] | Ogataea angusta [12] | Ogataea angusta [13] | Ogataea angusta [14] | Ogataea angusta [15] | Ogataea angusta [16] | Ogataea angusta [17] | Kluyveromyces lactis [18] | Ogataea angusta [19] | Ogataea angusta [20] | Saccharomyces cerevisiae [21] | Saccharomyces cerevisiae [22] | Saccharomyces cerevisiae [23] | Ogataea angusta [24] | Ogataea angusta [25] | Ogataea angusta [26] | Saccharomyces cerevisiae [27] | Saccharomyces cerevisiae [28]

COc1cc(/C=C/C(=O)c2ccc(Cl)cc2)cc(OC)c1O
> 40 µg/mL: Saccharomyces cerevisiae [1] | Kluyveromyces lactis [2] | Saccharomyces cerevisiae [3] | Saccharomyces cerevisiae [4] | Ogataea angusta [5] | Ogataea angusta [6] | Saccharomyces cerevisiae [7] | Ogataea angusta [8] | Kluyveromyces lactis [9] | Ogataea angusta [10] | Saccharomyces cerevisiae [11] | Ogataea angusta [12] | Ogataea angusta [13] | Ogataea angusta [14] | Ogataea angusta [15] | Ogataea angusta [16] | Ogataea angusta [17] | Kluyveromyces lactis [18] | Ogataea angusta [19] | Ogataea angusta [20] | Saccharomyces cerevisiae [21] | Saccharomyces cerevisiae [22] | Saccharomyces cerevisiae [23] | Ogataea angusta [24] | Ogataea angusta [25] | Ogataea angusta [26] | Saccharomyces cerevisiae [27] | Saccharomyces cerevisiae [28]

O=C(/C=C/c1ccc(Cl)cc1)c1ccc(Cl)cc1 [4',4-DICHLOROCHALCONE]
> 40 µg/mL: Saccharomyces cerevisiae [1] | Kluyveromyces lactis [2] | Saccharomyces cerevisiae [3] | Saccharomyces cerevisiae [4] | Ogataea angusta [5] | Ogataea angusta [6] | Saccharomyces cerevisiae [7] | Ogataea angusta [8] | Kluyveromyces lactis [9] | Ogataea angusta [10] | Saccharomyces cerevisiae [11] | Ogataea angusta [12] | Ogataea angusta [13] | Ogataea angusta [14] | Ogataea angusta [15] | Ogataea angusta [16] | Ogataea angusta [17] | Kluyveromyces lactis [18] | Ogataea angusta [19] | Ogataea angusta [20] | Saccharomyces cerevisiae [21] | Saccharomyces cerevisiae [22] | Saccharomyces cerevisiae [23] | Ogataea angusta [24] | Ogataea angusta [25] | Ogataea angusta [26] | Saccharomyces cerevisiae [27] | Saccharomyces cerevisiae [28]

N#Cc1ccc(/C=C/C(=O)c2ccc(Cl)cc2)cc1
> 40 µg/mL: Saccharomyces cerevisiae [1] | Kluyveromyces lactis [2] | Saccharomyces cerevisiae [3] | Saccharomyces cerevisiae [4] | Ogataea angusta [5] | Ogataea angusta [6] | Saccharomyces cerevisiae [7] | Ogataea angusta [8] | Kluyveromyces lactis [9] | Ogataea angusta [10] | Saccharomyces cerevisiae [11] | Ogataea angusta [12] | Ogataea angusta [13] | Ogataea angusta [14] | Ogataea angusta [15] | Ogataea angusta [16] | Ogataea angusta [17] | Kluyveromyces lactis [18] | Ogataea angusta [19] | Ogataea angusta [20] | Saccharomyces cerevisiae [21] | Saccharomyces cerevisiae [22] | Saccharomyces cerevisiae [23] | Ogataea angusta [24] | Ogataea angusta [25] | Ogataea angusta [26] | Saccharomyces cerevisiae [27] | Saccharomyces cerevisiae [28]

O=C(/C=C/c1ccc([N+](=O)[O-])cc1)c1ccc(Cl)cc1
> 40 µg/mL: Saccharomyces cerevisiae [1] | Kluyveromyces lactis [2] | Saccharomyces cerevisiae [3] | Saccharomyces cerevisiae [4] | Ogataea angusta [5] | Ogataea angusta [6] | Saccharomyces cerevisiae [7] | Ogataea angusta [8] | Kluyveromyces lactis [9] | Ogataea angusta [10] | Saccharomyces cerevisiae [11] | Ogataea angusta [12] | Ogataea angusta [13] | Ogataea angusta [14] | Ogataea angusta [15] | Ogataea angusta [16] | Ogataea angusta [17] | Kluyveromyces lactis [18] | Ogataea angusta [19] | Ogataea angusta [20] | Saccharomyces cerevisiae [21] | Saccharomyces cerevisiae [22] | Saccharomyces cerevisiae [23] | Ogataea angusta [24] | Ogataea angusta [25] | Ogataea angusta [26] | Saccharomyces cerevisiae [27] | Saccharomyces cerevisiae [28]

COc1ccc(/C=C/C(=O)c2ccc(Cl)cc2)cc1
> 40 µg/mL: Saccharomyces cerevisiae [1] | Kluyveromyces lactis [2] | Saccharomyces cerevisiae [3] | Saccharomyces cerevisiae [4] | Ogataea angusta [5] | Ogataea angusta [6] | Saccharomyces cerevisiae [7] | Ogataea angusta [8] | Kluyveromyces lactis [9] | Ogataea angusta [10] | Saccharomyces cerevisiae [11] | Ogataea angusta [12] | Ogataea angusta [13] | Ogataea angusta [14] | Ogataea angusta [15] | Ogataea angusta [16] | Ogataea angusta [17] | Kluyveromyces lactis [18] | Ogataea angusta [19] | Ogataea angusta [20] | Saccharomyces cerevisiae [21] | Saccharomyces cerevisiae [22] | Saccharomyces cerevisiae [23] | Ogataea angusta [24] | Ogataea angusta [25] | Ogataea angusta [26] | Saccharomyces cerevisiae [27] | Saccharomyces cerevisiae [28]
